Converted amounts (≈) assume the structure as drawn. The source made the active and inactive calls. The calls are words filed in the database; no cut-off is given here.
Columns and labels:
MCF7 [1] = assay: Antimitotic activity in human MCF7mp53 cells assessed as induction of mitotic arrest at 50 ug/mL after 20 hrs; assay type: functional, cell-based
In short: (§1)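 MCF-7mp53 cells in 96-well plates, treated in triplicate with compound at 1-50 μg/mL for 20 h at 37 °C. Plates spun 50g, 2 min, to keep mitotic cells attached. Cells fixed/permeabilized (3.7% formaldehyde, 0.1% Triton X-100 in TBS), blocked with 1% BSA. Mitotic cells stained with TG-3 antibody plus fluorescent secondary, nuclei with Hoechst 33342. High-content imaging gave percentage of cells in mitosis.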

MCF7 [2] = assay: Antimitotic activity in human MCF7mp53 cells assessed as cells arrested at mitotic stage at optimal concentration after 20 hrs; assay type: functional; in short: as §1
MCF7 [3] = assay: Antimitotic activity in human MCF7mp53 cells assessed as induction of mitotic arrest after 20 hrs; assay type: functional, cell-based; settings: MCF7, 20 h; in short: as §1

Compound	IC50 (MCF7 [3])	Activity (MCF7 [1])	Activity (MCF7 [2])
COc1c(C)cc(Cc2c3nc(N)nc-3ccn(C)c2=O)cc1C		inactive	
COc1c(C)cc(/C=C2/C(=O)N(C)C=Cc3nc(N(C)C(=O)C(F)(F)F)n(C)c32)cc1C		inactive	
CNc1nc2ccn(C)c(=O)c(C(O)c3cc(C)c(OC)c(C)c3)c-2n1 (stereo unspecified)		inactive	
COc1c(C)cc(Cc2c3nc(N(C)C)nc-3ccn(C)c2=O)cc1C	3 µg/mL (≈ 8.51 µM)		82%

Second part, led by results:

IC50 (MCF7 [3])	Compound	Activity (MCF7 [1])	Activity (MCF7 [2])
5 µg/mL (≈ 10.7 µM)	CNc1nc2ccn(C)c(=O)c(Cc3cc(Br)c(OC)c(Br)c3)c-2n1 [CERATAMINE A]		54%
3.5 µg/mL (≈ 10.3 µM)	CNc1nc2ccn(C)c(=O)c(Cc3cc(C)c(OC)c(C)c3)c-2n1		67%
> 50 µg/mL	CNc1nc2ccn(C)c(=O)c(Cc3ccc(OC)cc3)c-2n1 [DESBROMOCERATAMINE A]		23%
